Experimental data taken from ChEMBL document CHEMBL1144047, “Design and synthesis of diketopiperazine and acyclic analogs related to the caprazamycins and liposidomycins as potential antibacterial agents” (2008).
≈ marks a conversion by molar mass, not a printed value.

Key:
Format in all cases: functional
[1] = tested on: Staphylococcus aureus; assay: Antibacterial activity against Staphylococcus aureus Smith after 18 hrs by serial agar dilution method
Outline: (§1)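 MIC determined by serial agar dilution on plain Mueller–Hinton agar; read after 18 h incubation at 37 °C.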

[2] = tested on: Bacillus subtilis; assay: Antibacterial activity against Bacillus subtilis NRRLB-558 after 18 hrs by serial agar dilution method; outline: as §1
[3] = tested on: Mycolicibacterium smegmatis; assay: Antibacterial activity against Mycobacterium smegmatis ATCC607 after 42 hrs by serial agar dilution method
Outline: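 Serial agar dilution MIC using Mueller–Hinton agar containing 5% glycerol; growth read after 42 h at 37 °C.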

[4] = tested on: Corynebacterium bovis; assay: Antibacterial activity against Corynebacterium bovis 1810 after 18 hrs by serial agar dilution method; outline: as §1
[5] = tested on: Mycobacterium tuberculosis; assay: Antibacterial activity against Mycobacterium tuberculosis H37Rv at 6.25 ug/ml by microplate Alamar blue assay
Outline: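 M. tuberculosis H37Rv (ATCC 27294) grown in BACTEC 12B medium; microplate Alamar blue assay; growth inhibition rate recorded at 6.25 µg/mL.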

[6] = tested on: Micrococcus luteus; assay: Antibacterial activity against Micrococcus luteus PCI1001 after 18 hrs by serial agar dilution method; settings: PCI1001, 18 h; outline: as §1
[7] = tested on: Staphylococcus aureus; assay: Antibacterial activity against MDR-Staphylococcus aureus MS9610 after 18 hrs by serial agar dilution method
Outline: (§2)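 MIC by serial agar dilution on Mueller–Hinton agar (no supplement for staphylococci); plates read after 18 h incubation at 37 °C.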

[8] = tested on: Micrococcus luteus; assay: Antibacterial activity against Micrococcus luteus FDA16 after 18 hrs by serial agar dilution method; outline: as §1
[9] = tested on: Enterococcus faecalis; assay: Antibacterial activity against Enterococcus faecalis NCTC-12201 after 18 hrs by serial agar dilution method
Outline: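 MIC by serial agar dilution on Mueller–Hinton agar supplemented with 5% sheep blood; plates incubated 18 hours at 37 °C under 5% CO₂ before reading.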

[10] = tested on: Staphylococcus aureus; assay: Antibacterial activity against methicillin-resistant Staphylococcus aureus 5 after 18 hrs by serial agar dilution method; outline: as §2

| Structure (SMILES) | MIC [1] [µg/mL] | MIC [2] [µg/mL] | MIC [3] [µg/mL] | MIC [4] [µg/mL] | inhibition at 6.25 µg/mL [5] [%] | MIC [6] [µg/mL] | MIC [7] [µg/mL] | MIC [8] [µg/mL] | MIC [9] [µg/mL] | MIC [10] [µg/mL] |
| --- | --- | --- | --- | --- | --- | --- | --- | --- | --- | --- |
| NC[C@H]1O[C@@H](O[C@H]([C@H]2O[C@@H](n3ccc(=O)[nH]c3=O)[C@H](O)[C@@H]2O)[C@H](N)C(=O)N[C@H](COC(=O)c2ccc(-c3ccccc3)cc2)C(=O)O)[C@H](O)[C@@H]1O | > 100 | > 100 | 100 (≈ 140 µM) | > 100 | 27 | > 100 | > 100 | > 100 | > 100 |  |
| CCCCCCCCCCCCCCCC(=O)OC[C@@H](NC(=O)[C@@H](N)[C@H](O[C@@H]1O[C@H](CN)[C@@H](O)[C@H]1O)[C@H]1O[C@@H](n2ccc(=O)[nH]c2=O)[C@H](O)[C@@H]1O)C(=O)O | 25 (≈ 32.3 µM) | 25 (≈ 32.3 µM) | 50 (≈ 64.6 µM) | 12.5 (≈ 16.2 µM) | 59 | 12.5 (≈ 16.2 µM) | 50 (≈ 64.6 µM) | 50 (≈ 64.6 µM) | 50 (≈ 64.6 µM) | 50 (≈ 64.6 µM) |
| NC[C@H]1O[C@@H](O[C@H]([C@H]2O[C@@H](n3ccc(=O)[nH]c3=O)[C@H](O)[C@@H]2O)[C@H](N)C(=O)N[C@@H](COC(=O)c2ccc(-c3ccccc3)cc2)C(=O)O)[C@H](O)[C@@H]1O | > 100 | > 100 | 100 (≈ 140 µM) | 100 (≈ 140 µM) | 52 | 50 (≈ 69.9 µM) | > 100 | > 100 | > 100 |  |
| NC[C@H]1O[C@@H](O[C@H]([C@H]2O[C@@H](n3ccc(=O)[nH]c3=O)[C@H](O)[C@@H]2O)[C@@H]2NC(=O)[C@@H](COC(=O)c3ccc(-c4ccccc4)cc3)NC2=O)[C@H](O)[C@@H]1O | > 100 | > 100 | > 100 | > 100 | 29 | > 100 | > 100 | > 100 | > 100 |  |
| NC[C@H]1O[C@@H](O[C@H]([C@H]2O[C@@H](n3ccc(=O)[nH]c3=O)[C@H](O)[C@@H]2O)[C@H](N)C(=O)N[C@@H](CO)C(=O)O)[C@H](O)[C@@H]1O | > 100 | > 100 | 100 (≈ 187 µM) | > 100 |  | > 100 | > 100 | > 100 | > 100 |  |
| NC[C@H]1O[C@@H](O[C@H]([C@H]2O[C@@H](n3ccc(=O)[nH]c3=O)[C@H](O)[C@@H]2O)[C@@H]2NC(=O)[C@H](COC(=O)c3ccc(-c4ccccc4)cc3)NC2=O)[C@H](O)[C@@H]1O | > 100 | > 100 | 100 (≈ 143 µM) | > 100 | 48 | 100 (≈ 143 µM) | > 100 | > 100 | > 100 |  |
| CCCCCCCCCCCCCCCC(=O)OC[C@H](NC(=O)[C@@H](N)[C@H](O[C@@H]1O[C@H](CN)[C@@H](O)[C@H]1O)[C@H]1O[C@@H](n2ccc(=O)[nH]c2=O)[C@H](O)[C@@H]1O)C(=O)O | 25 (≈ 32.3 µM) | 25 (≈ 32.3 µM) | 100 (≈ 129 µM) | 12.5 (≈ 16.2 µM) | 51 | 25 (≈ 32.3 µM) | 50 (≈ 64.6 µM) | 50 (≈ 64.6 µM) | 50 (≈ 64.6 µM) | 50 (≈ 64.6 µM) |
| CCCCCCCCCCCCCCCC(=O)OC[C@@H]1NC(=O)[C@H]([C@H](O[C@@H]2O[C@H](CN)[C@@H](O)[C@H]2O)[C@H]2O[C@@H](n3ccc(=O)[nH]c3=O)[C@H](O)[C@@H]2O)NC1=O | 25 (≈ 33.1 µM) | 25 (≈ 33.1 µM) | 100 (≈ 132 µM) | 50 (≈ 66.1 µM) | 35 | 50 (≈ 66.1 µM) | 100 (≈ 132 µM) | 25 (≈ 33.1 µM) | 100 (≈ 132 µM) | 100 (≈ 132 µM) |
